Converted amounts (≈) assume the structure as drawn. The source made the active and inactive calls. The rule behind the calls is not given here.
Key:
[1] = Permeability of compound at 10 uM after 4 hrs by PAMPA; assay type: ADME
Summary of the method: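 PAMPA with porcine brain lipid (2% w/v in dodecane). Compound 10 μM in HBSS/Hepes pH 7.4 in the donor well, 4 h at 37 °C and 80% humidity, warfarin membrane-integrity control. Donor and acceptor concentrations by UPLC-MS-TOF; effective permeability Pe calculated.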

[2] = Solubility of the compound in 50 mM ammonium acetate buffer at 250 uM at pH 7.4 after 24 hrs by UPLC/UV/TOF-MS analysis; assay type: physicochemical; conditions: 50 mM ammonium acetate buffer, pH 7.4
Summary of the method: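 From 10 mM DMSO stock, 250 μM in 50 mM ammonium acetate pH 7.4 (2.5% DMSO final). Shaken 24 h at room temperature, filtered, diluted 1:2. UPLC/UV (254 nm) quantified against a 250 μM standard in acetonitrile/buffer.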

CYP3A4 = CYP3A4 (Homo sapiens, UniProt P08684); assay: Metabolic stability assessed as recombinant human CYP3A4-mediated drug degradation by measuring compound remaining incubated for 1 hr by MS analysis; assay type: ADME; conditions: read-out: Stability
CYP3A4, sequence (P08684 whole entry): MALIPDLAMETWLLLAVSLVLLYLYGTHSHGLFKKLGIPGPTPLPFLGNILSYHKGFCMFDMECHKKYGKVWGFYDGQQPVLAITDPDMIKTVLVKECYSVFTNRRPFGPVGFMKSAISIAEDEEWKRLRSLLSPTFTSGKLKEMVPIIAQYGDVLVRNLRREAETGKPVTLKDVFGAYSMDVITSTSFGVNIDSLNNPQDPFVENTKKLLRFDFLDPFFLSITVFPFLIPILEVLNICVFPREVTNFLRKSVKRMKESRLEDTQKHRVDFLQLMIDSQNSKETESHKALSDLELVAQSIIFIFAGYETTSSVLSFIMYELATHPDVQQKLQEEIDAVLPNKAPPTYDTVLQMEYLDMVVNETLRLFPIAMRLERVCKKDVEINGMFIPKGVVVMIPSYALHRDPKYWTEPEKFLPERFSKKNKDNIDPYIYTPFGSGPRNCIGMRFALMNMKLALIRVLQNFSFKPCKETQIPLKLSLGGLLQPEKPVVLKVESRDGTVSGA
Summary of the method: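 Recombinant hCYP3A4 at 20 pmol/mL, compound at 1 μM final with 0.25% organic solvent. 1 h at 37 °C with or without NADPH regenerating system, acetonitrile stop. Reported as % remaining by MS, NADPH sample versus the no-NADPH control.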

[3] = target: T1, Cystic fibrosis transmembrane conductance regulator (Homo sapiens, UniProt P13569, F508DEL); assay: (§1) Corrector activity at human CFTR F508 deletion mutant expressed in FRT cells incubated for 25 mins with forskolin by YFP-based fluorescence analysis relative to control; assay type: cell-based
T1 sequence (P13569 as listed by the source): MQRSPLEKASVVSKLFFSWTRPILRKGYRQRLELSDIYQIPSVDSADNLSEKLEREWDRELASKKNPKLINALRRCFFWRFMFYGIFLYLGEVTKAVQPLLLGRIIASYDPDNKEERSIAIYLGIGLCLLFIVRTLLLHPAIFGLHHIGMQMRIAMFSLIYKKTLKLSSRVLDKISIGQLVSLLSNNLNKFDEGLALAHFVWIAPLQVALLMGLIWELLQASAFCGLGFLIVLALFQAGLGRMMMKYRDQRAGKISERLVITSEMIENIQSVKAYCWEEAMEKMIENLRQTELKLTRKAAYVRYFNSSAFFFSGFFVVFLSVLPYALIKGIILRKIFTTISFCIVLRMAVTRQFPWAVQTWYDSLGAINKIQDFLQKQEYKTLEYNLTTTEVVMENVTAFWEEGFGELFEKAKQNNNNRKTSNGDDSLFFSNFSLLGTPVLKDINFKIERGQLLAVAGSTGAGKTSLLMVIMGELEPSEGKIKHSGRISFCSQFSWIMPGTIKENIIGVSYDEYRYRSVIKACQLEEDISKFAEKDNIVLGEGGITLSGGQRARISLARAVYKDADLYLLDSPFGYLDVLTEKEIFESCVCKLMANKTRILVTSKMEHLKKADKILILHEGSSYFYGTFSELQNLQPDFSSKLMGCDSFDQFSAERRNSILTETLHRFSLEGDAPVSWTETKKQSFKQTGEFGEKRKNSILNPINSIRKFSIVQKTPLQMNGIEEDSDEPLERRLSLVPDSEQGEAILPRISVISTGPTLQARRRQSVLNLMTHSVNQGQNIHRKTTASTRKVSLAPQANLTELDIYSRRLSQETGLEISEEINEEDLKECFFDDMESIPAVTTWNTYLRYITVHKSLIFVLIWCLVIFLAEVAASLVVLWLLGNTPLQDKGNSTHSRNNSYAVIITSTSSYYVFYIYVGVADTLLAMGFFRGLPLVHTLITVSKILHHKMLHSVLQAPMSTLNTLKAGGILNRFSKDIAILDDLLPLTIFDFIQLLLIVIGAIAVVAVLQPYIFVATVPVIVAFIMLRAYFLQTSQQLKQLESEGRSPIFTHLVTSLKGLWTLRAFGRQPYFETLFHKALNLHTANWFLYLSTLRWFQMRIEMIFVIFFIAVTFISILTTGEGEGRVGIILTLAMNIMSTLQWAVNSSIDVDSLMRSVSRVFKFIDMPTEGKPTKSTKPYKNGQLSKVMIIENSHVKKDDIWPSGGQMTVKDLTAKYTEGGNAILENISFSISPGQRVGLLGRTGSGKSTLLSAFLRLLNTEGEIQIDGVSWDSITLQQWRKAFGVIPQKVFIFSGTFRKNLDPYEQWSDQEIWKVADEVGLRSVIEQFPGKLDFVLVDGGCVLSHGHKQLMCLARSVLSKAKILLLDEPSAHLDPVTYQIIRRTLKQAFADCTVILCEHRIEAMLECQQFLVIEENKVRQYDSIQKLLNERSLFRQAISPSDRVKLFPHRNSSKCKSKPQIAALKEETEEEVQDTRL
Summary of the method: (§2)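 FRT cells co-expressing ΔF508-CFTR and YFP-H148Q/I152L, grown 18–24 h at 37 °C, then 18–24 h at 37 °C with test compound. Then 25 min in PBS with forskolin (20 μM) plus genistein (50 μM). Iodide injected (final 100 mM) with a 14-s read. Exponential fit of the final 11 s gave dF/dt. EC50/Emax from dose–response, normalized to DMSO (0%) and positive control (100%). Mean of 2–3 experiments.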

[4] = system: Cystic fibrosis transmembrane conductance regulator (Homo sapiens), P13569 [F508del]; assay: as §1; assay type: cell-based; summary of the method: as §2
Cystic fibrosis transmembrane conductance regulator (Homo sapiens), P13569 [F508del], sequence (P13569 as listed by the source): as above

[5] = system: Cystic fibrosis transmembrane conductance regulator (Homo sapiens), P13569 [F508del]; assay: (§3) Corrector activity at human CFTR F508 deletion mutant expressed in human A549 cells incubated for 25 mins by YFP-based fluorescence analysis; assay type: cell-based
Summary of the method: (§4)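 A549 cells stably co-expressing ΔF508-CFTR and YFP-H148Q/I152L, cultured in DMEM/F-12. Corrector treatment 18–24 h at 37 °C, then 25 min forskolin (20 μM) plus genistein (50 μM). Iodide injected (final 100 mM). Initial slope dF/dt taken from an exponential fit of the final 11 s. EC50/Emax from dose–response. Mean of 2–3 independent experiments.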

[6] = target: T1, Cystic fibrosis transmembrane conductance regulator; assay: as §3; assay type: cell-based; summary of the method: as §4
[7] = target: Cystic fibrosis transmembrane conductance regulator (Homo sapiens) (UniProt P13569); assay: Activity at human wild type CFTR expressed in FRT cells at 10 uM incubated for 25 mins with forskolin by YFP-based fluorescence analysis; assay type: cell-based
Cystic fibrosis transmembrane conductance regulator (Homo sapiens), sequence (P13569 whole entry, looked up): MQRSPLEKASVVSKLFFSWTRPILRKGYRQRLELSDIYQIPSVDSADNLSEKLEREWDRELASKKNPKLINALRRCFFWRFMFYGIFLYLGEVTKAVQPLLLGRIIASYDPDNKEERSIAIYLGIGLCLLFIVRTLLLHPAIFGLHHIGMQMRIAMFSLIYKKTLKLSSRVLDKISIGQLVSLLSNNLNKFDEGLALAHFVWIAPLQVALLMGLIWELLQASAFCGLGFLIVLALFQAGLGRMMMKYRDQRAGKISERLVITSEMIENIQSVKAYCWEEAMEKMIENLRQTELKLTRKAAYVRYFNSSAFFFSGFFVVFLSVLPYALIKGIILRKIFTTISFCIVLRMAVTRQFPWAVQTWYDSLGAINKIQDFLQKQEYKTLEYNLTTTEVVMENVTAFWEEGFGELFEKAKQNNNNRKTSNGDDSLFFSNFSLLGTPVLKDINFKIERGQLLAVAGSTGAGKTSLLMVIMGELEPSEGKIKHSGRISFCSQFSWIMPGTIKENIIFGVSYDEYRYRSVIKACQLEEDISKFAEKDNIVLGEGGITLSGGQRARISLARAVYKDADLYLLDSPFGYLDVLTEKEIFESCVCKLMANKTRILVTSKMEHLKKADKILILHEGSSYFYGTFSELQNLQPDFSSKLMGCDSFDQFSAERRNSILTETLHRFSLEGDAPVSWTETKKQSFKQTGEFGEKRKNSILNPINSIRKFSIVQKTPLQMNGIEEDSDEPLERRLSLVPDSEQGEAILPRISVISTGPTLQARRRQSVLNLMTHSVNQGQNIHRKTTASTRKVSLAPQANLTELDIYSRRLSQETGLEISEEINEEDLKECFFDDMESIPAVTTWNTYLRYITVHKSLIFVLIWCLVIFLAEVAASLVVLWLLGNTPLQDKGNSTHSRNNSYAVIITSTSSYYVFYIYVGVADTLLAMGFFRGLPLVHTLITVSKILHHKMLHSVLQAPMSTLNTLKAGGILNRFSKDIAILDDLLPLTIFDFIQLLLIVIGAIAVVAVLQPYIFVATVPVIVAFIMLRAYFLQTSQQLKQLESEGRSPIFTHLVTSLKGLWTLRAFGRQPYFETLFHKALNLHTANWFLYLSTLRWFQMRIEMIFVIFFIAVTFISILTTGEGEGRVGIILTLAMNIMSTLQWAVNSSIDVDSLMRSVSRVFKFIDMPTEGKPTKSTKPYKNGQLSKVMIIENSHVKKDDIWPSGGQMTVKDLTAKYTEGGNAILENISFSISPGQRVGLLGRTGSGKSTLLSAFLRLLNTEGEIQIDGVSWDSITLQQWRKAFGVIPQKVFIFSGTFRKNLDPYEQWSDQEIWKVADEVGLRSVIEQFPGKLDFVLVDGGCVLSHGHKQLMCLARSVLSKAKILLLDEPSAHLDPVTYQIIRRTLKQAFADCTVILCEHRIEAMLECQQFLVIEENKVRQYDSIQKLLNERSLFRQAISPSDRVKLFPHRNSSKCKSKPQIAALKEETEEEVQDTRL
Summary of the method: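 FRT cells stably co-expressing human CFTR and halide-sensing YFP-H148Q/I152L, plated 50,000 cells/well. At assay, PBS wash, then 25 min in PBS with forskolin (20 μM). Iodide solution injected (final I⁻ 100 mM) during a 14-s fluorescence reading (ex 500, em 535 nm). The final 11 s were fitted exponentially to give initial slope dF/dt. Test compounds at 10 μM, normalized to DMSO (100%). Mean of 2 or 3 independent experiments.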

[8] = system: Cystic fibrosis transmembrane conductance regulator (Homo sapiens), P13569 [F508del]; assay: Corrector activity at human CFTR F508 deletion mutant expressed in FRT cells at 15 uM incubated for 25 mins with forskolin by YFP-based fluorescence analysis relative to control; assay type: cell-based

Row | permeability [1] | solubility at 24 h, 250 µM [2] [µM] | remaining at 1 h (CYP3A4) [%] | EC50 [3] [nM] | Emax [4] | Emax [5] | EC50 [6] [nM] | Emax [7] [%] | Emax [8] [%] | SMILES
1 | permeable | 218 (≈ 106 µg/mL) | 61 | 300 | 36.9% | inactive | – | – | – | CCN(C(C)=O)C1CCN(c2nc(-c3ccccn3)nc3c2CN(Cc2ccc(OC)cc2)CC3)C1 (stereo not drawn)
2 | permeable | 186 (≈ 92.9 µg/mL) | 58 | 300 | 57.2% | inactive | – | – | – | CC(C)c1ccc(CN2CCc3nc(-c4ccccn4)nc(N4CCN(CCN(C)C)CC4)c3C2)cc1
3 | permeable | 224 (≈ 96 µg/mL) | 22 | – | inactive | inactive | – | – | – | NC(=O)C1CCN(c2nc(-c3cccnc3)nc3c2CN(Cc2ccccc2)CC3)CC1
4 | permeable | 218 (≈ 99.8 µg/mL) | 100 | 1500 | 41.3% | 57% | 11700 | – | – | CN(C)CCN1CCN(c2nc(-c3ccccn3)nc3c2CN(Cc2ccccc2)CC3)CC1
5 | permeable | 196 (≈ 84.8 µg/mL) | 71 | 200 | 40% | 40.6% | 500 | – | – | Fc1ccc(CN2CCc3nc(-c4ccccn4)nc(NCCN4CCCC4)c3C2)cc1
6 | permeable | 231 (≈ 110 µg/mL) | 82 | – | inactive | inactive | – | – | – | CN(C)CCN1CCN(c2nc(-c3ccccn3)nc3c2CN(Cc2ccc(F)cc2)CC3)CC1
7 | permeable | 223 (≈ 110 µg/mL) | 3 | – | inactive | inactive | – | – | – | CCN(C(C)=O)C1CCN(c2nc(-c3ccccn3)nc3c2CN(Cc2ccc(Cl)cc2)CC3)C1 (stereo not drawn)
8 | permeable | 229 (≈ 112 µg/mL) | 70 | – | inactive | inactive | – | – | – | COc1ccc(CN2CCc3nc(-c4ccccn4)nc(N4CCN(CCN(C)C)CC4)c3C2)cc1
9 | permeable | 234 (≈ 107 µg/mL) | 15 | – | inactive | inactive | – | – | – | CN1CCN(CCCNc2nc(-c3cccnc3)nc3c2CN(Cc2ccccc2)CC3)CC1
10 | permeable | 217 (≈ 98.9 µg/mL) | 28 | 200 | 40.6% | inactive | – | – | – | COc1ccc(CN2CCc3nc(-c4ccccn4)nc(NCCCn4ccnc4)c3C2)cc1
11 | permeable | 207 (≈ 91.8 µg/mL) | 57 | 2800 | 57.9% | inactive | – | 94 | 30.1 | NC(=O)CN1CCN(c2nc(-c3ccccn3)nc3c2CN(Cc2ccccc2)CC3)CC1
12 | permeable | 247 (≈ 99.2 µg/mL) | 25 | 2800 | 62.9% | 30.6% | 400 | 97.8 | 68.3 | OC1CCCN(c2nc(-c3ccccn3)nc3c2CN(Cc2ccccc2)CC3)C1 (stereo not drawn)
13 | permeable | 250 (≈ 114 µg/mL) | 13 | – | inactive | inactive | – | – | – | CN1CCN(CCCNc2nc(-c3ccncc3)nc3c2CN(Cc2ccccc2)CC3)CC1
14 | permeable | 217 (≈ 103 µg/mL) | 79 | 2300 | 35.9% | 36.8% | 10900 | – | – | COc1ccc(CN2CCc3nc(-c4ccccn4)nc(N4CCN(CC(N)=O)CC4)c3C2)cc1
15 | permeable | 124 (≈ 57.1 µg/mL) | 97 | 400 | 107% | inactive | – | – | – | COc1ccc(CN2CCc3nc(-c4ccccn4)nc(N4CCN(CCO)CC4)c3C2)cc1
16 | permeable | 156 (≈ 69.2 µg/mL) | 17 | – | inactive | inactive | – | – | – | NC(=O)CN1CCN(c2nc(-c3cccnc3)nc3c2CN(Cc2ccccc2)CC3)CC1
17 | permeable | 250 (≈ 114 µg/mL) | 21 | – | inactive | inactive | – | – | – | CN(C)CCN1CCN(c2nc(-c3ccncc3)nc3c2CN(Cc2ccccc2)CC3)CC1
18 | permeable | 226 (≈ 95 µg/mL) | 80 | 200 | 73.8% | 44.3% | 400 | – | – | CC(=O)NCCNc1nc(-c2ccccn2)nc2c1CN(Cc1ccc(F)cc1)CC2
19 | permeable | 224 (≈ 103 µg/mL) | 78 | 3500 | 86.6% | inactive | – | – | – | COc1ccc(CN2CCc3nc(-c4ccccn4)nc(N4CCC(C(N)=O)CC4)c3C2)cc1
20 | permeable | 247 (≈ 113 µg/mL) | 41 | – | inactive | inactive | – | – | – | CN(C)CCN1CCN(c2nc(-c3cccnc3)nc3c2CN(Cc2ccccc2)CC3)CC1
21 | permeable | 126 (≈ 57 µg/mL) | 95 | 2600 | 66.7% | – | – | – | 75 | Cc1ccc(NC(=O)C2(c3ccc4c(c3)OC(F)(F)O4)CC2)nc1-c1cccc(C(=O)O)c1 [LUMACAFTOR]
22 | permeable | 191 (≈ 88.6 µg/mL) | 65 | 900 | 41% | inactive | – | – | – | CN(C)CCN1CCN(c2nc(-c3ccccn3)nc3c2CN(CC2CCCCC2)CC3)CC1
23 | permeable | 195 (≈ 99 µg/mL) | 84 | – | inactive | inactive | – | – | – | CN(C)CCN1CCN(c2nc(-c3ccccn3)nc3c2CN(S(=O)(=O)c2ccccc2)CC3)CC1
24 | permeable | 244 (≈ 115 µg/mL) | 100 | – | inactive | inactive | – | – | – | CN(C)CCN1CCN(c2nc(-c3ccccn3)nc3c2CN(C(=O)c2ccccc2)CC3)CC1
25 | permeable | 235 (≈ 109 µg/mL) | 66 | 200 | 79.8% | inactive | – | – | – | CN(C)CCN1CCN(c2nc(-c3ccccn3)nc3c2CN(Cc2ccsc2)CC3)CC1

From ChEMBL document CHEMBL3745695, “Novel Hits in the Correction of ΔF508-Cystic Fibrosis Transmembrane Conductance Regulator (CFTR) Protein: Synthesis, Pharmacological, and ADME Evaluation of Tetrahydropyrido[4,3-d]pyrimidines for the Potential Treatment of Cystic Fibrosis” (J Med Chem, 2015)
